Experimental data from ChEMBL document CHEMBL5647693, “Molecular basis underlying resistance to Mps1/TTK inhibitors” (Oncogene, 2016).
pIC50: −log10 of the molar value. Active and inactive are the calls of the source. The rule behind the calls is not given here.

Columns and labels:
[1] = system: U2OS; assay: Induction of mitotic arrest in human U2OS cells harboring LAP-Mps1 531M mutant assessed as maintain in checkpoint-dependent arrest at 100 nM incubated for 16 hrs in the presence of nocodazole; format: functional, cell-based
Method in brief: (§1)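 About 10 000 cells per 96-well plated on day 0. On day 1, nocodazole (200 ng/ml) plus Cpd-5 at various concentrations added for 16 h. Fixed in 5% formaldehyde, stained for phospho-histone H3-Ser10 and DAPI, up to nine images per well (~3000 cells). Mitotic index = pH3S10-positive/DAPI-positive cells, normalized; three independent experiments.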

[2] = system: HCT-116; assay: Inhibition of colony formation in human HCT-116 cells harboring Mps1 C604Y-B mutant assessed as cell survival incubated for 5 days crystal violet staining based colony formation assay; format: functional; settings: HCT-116, 120 h
Method in brief: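 Cells (~1500 per well, 96-well format) seeded day 0; inhibitor added day 1 over a range of concentrations; on day 6 fixed 10 min in 96% methanol, stained with 0.1% crystal violet, washed, scanned and quantified. Grown in DMEM with 6% FCS, penicillin-streptomycin, 2 mM L-glutamine. Survival relative to untreated; IC50 from curve fit, average of three independent experiments.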

[3] = system: HCT-116; assay: Antiproliferative activity against human HCT-116 cells harboring Mps1 C604Y-A mutant assessed as change in Mps1 expression level by Western blot analysis; format: functional, cell-based
Method in brief: (§2)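 Lysis in Tris/HCl pH 7.5 with 150 mM NaCl, 1% Triton X-100, DTT, EDTA, phosphatase and protease inhibitors. SDS-PAGE, transfer to nitrocellulose, block in 4% BSA 0.5 h at room temperature, primary antibody (Mps1-NT) overnight at 4 °C, secondary 1:2000 for 1 h, ECL chemiluminescence detection.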

[4] = system: HeLa; assay: Induction of mitotic arrest in human HeLa cells expressing histone H2B-YFP assessed as chromosome misalignment at 50 to 100 nM incubated for 16 hrs by time-lapse microscopy relative to control; format: functional; settings: dose 50-100 nM
Method in brief: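 HeLa H2B-YFP cells imaged live at 37 °C in L-15 after DMSO or 50/100 nM Cpd-5. Anaphases scored for missegregation as mild (up to 3 chromosomes) or severe (>3 chromosomes), 50 cells per condition.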

[5] = system: HCT-116; assay: cells; format: functional, cell-based; settings: Homo sapiens, HCT-116, 120 h
[6] = system: HeLa; assay: Induction of mitotic arrest in human HeLa cells harboring Mps1-C604F mutant assessed as […] in average mitotic time with severe seggregation at 400 nM relative to control; format: functional
[7] = system: HCT-116; assay: Induction of mitotic arrest in human HCT-116 cells assessed as decrease in mitotic index at 30 nM incubated for 16 hrs; format: functional; set-up: scale not given: the % may be the effect or the level left; method in brief: as §1
[8] = system: U2OS; assay: Induction of mitotic arrest in human U2OS cells harboring LAP-Mps1 C604Y mutant assessed as maintain in checkpoint-dependent arrest at 100 nM incubated for 16 hrs in the presence of nocodazole; format: functional, cell-based; method in brief: as §1
[9] = system: HCT-116; assay: Inhibition of colony formation in human HCT-116 cells harboring Mps1 C604Y-B mutant assessed as cell survival at 60 nM incubated for 14 days by crystal violet staining based colony formation assay; format: functional; settings: time 14.0 day
Method in brief: (§3)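 About 500–600 cells per 6-well plated on day 0, Cpd-5 added day 1 at 60 nM, colonies grown to day 14. Fixed 10 min in 96% methanol, stained with 0.1% crystal violet, scanned and analysed. Parental and drug-selected clones tested side by side.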

[10] = system: U2OS; assay: cells; format: functional, cell-based; settings: Homo sapiens, 120 h
[11] = species: Homo sapiens; assay: Inhibition of recombinant Mps1 C604Y mutant (unknown origin) assessed as KNL1 phosphorylation level incubated for 10 min by Western blot analysis
[12] = species: Homo sapiens; assay: Inhibition of recombinant Mps1 I598F mutant (unknown origin) assessed as KNL1 phosphorylation level incubated for 10 min by Western blot analysis
[13] = system: HCT-116; assay: Induction of mitotic arrest in human HCT-116 cells harboring Mps1 I531M mutant assessed as mitotic index at 200 to 400 nM incubated for 16 hrs in the presence of nocodazole; format: functional, cell-based; settings: dose 200-400 nM; method in brief: as §1
[14] = system: HCT-116; assay: Antiproliferative activity against human HCT-116 cells harboring Mps1 C604Y-B mutant assessed as change in Mps1 expression level by Western blot analysis; format: functional, cell-based; method in brief: as §2
[15] = system: DLD-1; assay: Induction of mitotic arrest in human DLD-1 cells assessed as decrease in mitotic index at 30 nM incubated for 16 hrs; format: functional; set-up: scale not given: the % may be the effect or the level left; method in brief: as §1
[16] = system: HeLa; assay: Inhibition of colony formation in human HeLa cells harboring wild-type Mps1 assessed as cell survival at 60 nM incubated for 14 days by crystal violet staining based colony formation assay; format: functional; settings: time 14.0 day; method in brief: as §3
[17] = system: HeLa; assay: Induction of mitotic arrest in human HeLa cells harboring Mps1-C604F mutant assessed as decrease in average mitotic time with mis seggregation at 200 nM relative to control; format: functional; set-up: scale not given: the % may be the effect or the level left
[18] = system: DLD-1; assay: Antiproliferative activity against human DLD-1 cells harboring Mps1 S611R mutant assessed as change in Mps1 expression level by Western blot analysis; format: functional, cell-based; method in brief: as §2
[19] = system: U2OS; assay: Induction of mitotic arrest in human U2OS cells harboring LAP-Mps1 I598F mutant assessed as maintain in checkpoint-dependent arrest at 100 nM incubated for 16 hrs in the presence of nocodazole; format: functional, cell-based; method in brief: as §1
[20] = system: HCT-116; assay: Induction of mitotic arrest in human HCT-116 cells harboring Mps1 C604Y mutant assessed as mitotic index at 200 to 400 nM incubated for 16 hrs in the presence of nocodazole; format: functional, cell-based; settings: dose 200-400 nM; method in brief: as §1
[21] = system: HeLa; assay: Induction of mitotic arrest in human HeLa cells harboring Mps1 C604Y mutant assessed as initiating anaphase at 200 nM and measured after nuclear envelope breakdown; format: functional, cell-based
[22] = system: HeLa; assay: Induction of mitotic arrest in human HeLa cells harboring Mps1 C604F mutant assessed as initiating anaphase at 200 nM and measured after nuclear envelope breakdown; format: functional, cell-based
[23] = system: HeLa; assay: Induction of mitotic arrest in human HeLa cells assessed as decrease in average mitotic time with severe seggregation errors at 100 nM relative to control; set-up: scale not given: the % may be the effect or the level left
[24] = system: HCT-116; assay: Inhibition of colony formation in human HCT-116 cells harboring Mps1 C604Y-A mutant assessed as cell survival at 60 nM incubated for 14 days by crystal violet staining based colony formation assay; format: functional; settings: time 14.0 day; method in brief: as §3
[25] = system: DLD-1; assay: Inhibition of colony formation in human DLD-1 cells harboring Mps1 S611R mutant assessed as cell survival at 60 nM incubated for 14 days by crystal violet staining based colony formation assay; format: functional; settings: time 14.0 day; method in brief: as §3
[26] = system: HCT-116; assay: Inhibition of colony formation in human HCT-116 cells harboring Mps1 531M mutant assessed as cell survival at 60 nM incubated for 14 days by crystal violet staining based colony formation assay; format: functional; settings: time 14.0 day; method in brief: as §3
[27] = system: U2OS; assay: Inhibition of colony formation in human U2OS cells harboring wild-type LAP-Mps1 assessed as cell survival incubated for 5 days by crystal violet staining based colony formation assay; format: functional; settings: 120 h
Method in brief: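 Cells seeded at ~1500 per 96-well on day 0; inhibitor added on day 1 over a concentration range. On day 6, fixed 10 min in 96% methanol, stained with 0.1% crystal violet, scanned and quantified. Survival relative to untreated; IC50 from dose–response curves; mean of three independent experiments. Culture in DMEM with 6% FCS.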

[28] = system: HeLa; assay: Induction of mitotic arrest in human HeLa cells expressing histone H2B-YFP assessed as initiating anaphase at 50 to 100 nM incubated for 16 hrs and measured within 15 min after nuclear envelope breakdown by time-lapse microscopy relative to control; format: functional; settings: dose 50-100 nM, time 975 min, 16.25 h
Method in brief: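 Live imaging of HeLa H2B-YFP cells in L-15 medium at 37 °C after DMSO or 50/100 nM Cpd-5, no nocodazole. Time from nuclear envelope breakdown to anaphase onset recorded for 50 cells per condition; cumulative anaphase-onset percentage and mean mitotic duration.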

[29] = system: HeLa; assay: Inhibition of colony formation in human HeLa cells harboring Mps1 C604Y mutant at 80 nM incubated for 14 days in the presence of oligonucleotide and Cas9/gRNA by crystal violet staining based colony formation assay; format: functional, cell-based; settings: time 14.0 day
Method in brief: (§4)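 HeLa (1 × 10^6) transfected with mock, a 100-bp repair oligonucleotide alone, or oligonucleotide plus pX330 Cas9/Mps1-targeting gRNA. Selected with 80 nM Cpd-5 for 14 days in 10-cm plates, then stained with crystal violet.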

[30] = species: Homo sapiens; assay: Inhibition of recombinant Mps1 S611R mutant (unknown origin) assessed as KNL1 phosphorylation level incubated for 10 min by Western blot analysis
[31] = system: HeLa; assay: Induction of mitotic arrest in human HeLa cells assessed as depletion in KNL1 phosphorylation at 50 to 100 nM by immunostaining method; format: functional, cell-based; settings: dose 50-100 nM
Method in brief: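 HeLa cells given DMSO, 50 or 100 nM Cpd-5, immunostained for phospho-KNL1 (MELT13/17) and CREST, DNA with DAPI. Kinetochore ph-KNL1/CREST fluorescence intensity ratios from 200 kinetochores per condition.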

[32] = system: DLD-1; assay: cells; format: functional, cell-based; settings: Homo sapiens, DLD-1, 120 h
[33] = system: HeLa; assay: cells; format: functional, cell-based; settings: Homo sapiens, 120 h
[34] = system: DLD-1; assay: Induction of mitotic arrest in human DLD-1 cells harboring Mps1 S611R mutant assessed as mitotic index at 200 to 400 nM incubated for 16 hrs in the presence of nocodazole; format: functional, cell-based; settings: dose 200-400 nM; method in brief: as §1
[35] = system: HeLa; assay: Inhibition of colony formation in human HeLa cells harboring Mps1 I598F mutant assessed as cell survival at 60 nM incubated for 14 days by crystal violet staining based colony formation assay; format: functional; settings: time 14.0 day; method in brief: as §3
[36] = species: Homo sapiens; assay: Inhibition of recombinant Mps1 531M mutant (unknown origin) assessed as KNL1 phosphorylation level incubated for 10 min by Western blot analysis
[37] = system: HeLa; assay: Induction of mitotic arrest in human HeLa cells harboring Mps1-C604F mutant assessed as decrease in average mitotic time with most mild seggregation errors at 200 nM; format: functional, cell-based
[38] = system: HCT-116; assay: Inhibition of colony formation in human HCT-116 cells harboring wild-type Mps1 assessed as cell survival at 60 nM incubated for 14 days by crystal violet staining based colony formation assay; format: functional; settings: time 14.0 day; method in brief: as §3
[39] = system: HCT-116; assay: Antiproliferative activity against human HCT-116 cells harboring Mps1 531M mutant assessed as change in Mps1 expression level by Western blot analysis; format: functional, cell-based; method in brief: as §2
[40] = system: HeLa; assay: Antiproliferative activity against human HeLa cells harboring Mps1 I598F mutant assessed as change in Mps1 expression level by Western blot analysis; format: functional, cell-based; method in brief: as §2
[41] = system: HeLa; assay: Inhibition of colony formation in human HeLa cells harboring Mps1 C604Y mutant at 80 nM incubated for 14 days in the presence of oligonucleotide by crystal violet staining based colony formation assay; format: functional, cell-based; settings: time 14.0 day; method in brief: as §4
[42] = system: U2OS; assay: Induction of mitotic arrest in human U2OS cells harboring LAP-Mps1 S611R mutant assessed as maintain in checkpoint-dependent arrest at 100 nM incubated for 16 hrs in the presence of nocodazole; format: functional, cell-based; method in brief: as §1

## CCc1cccc(CC)c1NC(=O)c1nn(C)c2c1CCc1cnc(Nc3ccc(N4CCN(C)CC4)cc3OC)nc1-2
[1]
  Activity: Active
[2]
  pIC50: 6.51
[3]
  Activity: inactive
[4]
  Activity: 100%
[5]
  pIC50: 7.70
[6]
  Activity: 100%
[7]
  Activity: 60%
[8]
  Activity: Active
[9]
  inhibition: Active
[10]
  pIC50: 7.69
[11]
  inhibition: Active
[12]
  inhibition: Active
[13]
  Activity: Active
[14]
  Activity: inactive
[15]
  Activity: 70%
[16]
  inhibition: inactive
[17]
  Activity: 70%
[18]
  Activity: inactive
[19]
  Activity: Active
[20]
  Activity: Active
[21]
  Activity: inactive
[22]
  Activity: inactive
[23]
  Activity: 100%
[24]
  inhibition: Active
[25]
  inhibition: Active
[26]
  inhibition: Active
[27]
  pIC50: 7.48
[28]
  Activity: 100%
[29]
  Activity: Active
[30]
  inhibition: Active
[31]
  Activity: Active
[32]
  pIC50: 7.61
[33]
  pIC50: 6.60
[34]
  Activity: Active
[35]
  inhibition: Active
[36]
  inhibition: Active
[37]
  Activity: Active
[38]
  inhibition: inactive
[39]
  Activity: inactive
[40]
  Activity: inactive
[41]
  Activity: Active
[42]
  Activity: Active
